{
  "source": "ChEMBL document CHEMBL5543129",
  "about": "“Peptide Inhibitor Targeting the Extraterminal Domain in BRD4 Potently Suppresses Breast Cancer Both In Vitro and In Vivo” (J Med Chem, 2024)",
  "key": {"[1]": {"experiment": "Toxicity in BALB/c mouse xenografted with human MCF7 cells assessed as change in spleen morphology at 12.5 mg/kg, ip administered every 2 days in presence of 50 mg/kg JQ1", "type": "organism-based", "settings": "in vivo, 48 h"}, "[2]": {"test_system": "MCF7", "experiment": "Antitumor activity against human MCF7 cells xenografted in BALB/c nude mouse assessed as reduction in tumor volume at 12.5 mg/kg, ip administered every 2 days in presence of 50 mg/kg JQ1", "type": "functional, organism-based", "how_it_was_run": "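Female BALB/c nude mice given 5 × 10^6 cells sc (MCF7 mice with E2 10^-2 M every 2 days), randomised at ~50 mm3. Peptide 12.5 mg/kg ip (saline) every 2 days, plus JQ1 50 mg/kg ip (DMSO/10% HPBCD 1:10) every 2 days or iJMJD6 12.5 mg/kg ip (DMSO/PBS 1:20). Caliper volume every 2 days; tumours weighed at the end.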"}, "[3]": {"experiment": "Toxicity in BALB/c mouse xenografted with human MDA-MB-231 cells assessed as change in heart morphology at 12.5 mg/kg, ip administered every 2 days in presence of 50 mg/kg JQ1", "type": "organism-based", "settings": "in vivo, 48 h", "how_it_was_run": "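Female BALB/c nude mice (4–6 weeks) carried sc MDA-MB-231 xenografts (5 × 10^6 cells) and were randomized at about 50 mm3. Peptide (12.5 mg/kg ip in saline) and JQ1 (50 mg/kg ip, DMSO/10% HPBCD 1:10) were given every 2 days, alone or combined. Body weight was recorded, and heart, liver, spleen, lung and kidney morphology and weight were assessed.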"}, "[4]": {"experiment": "Downregulation of CCND1 protein expression in BALB/c mouse tumor xenografted with human MDA-MB-231 cells assessed as fold change in remaining CCND1 level at 25 mg/kg, ip administered every 2 days by immunoblotting analysis", "type": "functional", "how_it_was_run": "(§1)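 Tumours taken from xenograft mice dosed with peptide at 25 mg/kg ip every 2 days. […] Three repeats.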"}, "[5]": {"test_system": "MCF7", "experiment": "Antiproliferative activity against human MCF7 cells at 10 uM incubated for 1 week in presence of 5 uM JQ1 by CellTiter 96 Aqueous One Solution based assay", "type": "functional, cell-based", "settings": "time 1.0 weeks", "how_it_was_run": "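Cells seeded at 2 × 10^3/well and treated with peptide (10 μM) alone or combined with JQ1 (5 μM), iJMJD6 (10 μM) or ICI (2.5 μM), as the line states. Viability read by MTS reagent, 1 h at 37 °C, A490. Three biological repeats.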"}, "[6]": {"test_system": "MDA-MB-231", "experiment": "Antitumor activity against human MDA-MB-231 cells xenografted in BALB/c nude mouse assessed as reduction in tumor growth at 25 mg/kg, ip administered every 2 days", "type": "functional, organism-based", "how_it_was_run": "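Female BALB/c nude mice, 4–6 wk, given 5 × 10^6 cells in PBS subcutaneously; MCF7 mice also had E2 (10^-2 M) brushed on the neck every 2 days. Randomised at ~50 mm3. Peptide in 0.9% saline, 25 mg/kg ip every 2 days. Caliper volume (1/2 × L × W²) every 2 days.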"}, "[7]": {"test_system": "Mus musculus", "experiment": "Downregulation of c-Myc mRNA expression in BALB/c mouse tumor xenografted with human MDA-MB-231 cells at 25 mg/kg, ip administered every 2 days by RT-qPCR analysis", "type": "functional, organism-based", "how_it_was_run": "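Female BALB/c nude mice (4–6 weeks) implanted subcutaneously with 5 × 10^6 cells in PBS. For MCF7 grafts, estrogen (E2, 10–2 M) is brushed on every 2 days. Treatment starts at ~50 mm3 after randomization, with peptide in normal saline ip every 2 days. Tumour mRNA is measured by RT-qPCR.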"}, "[8]": {"test_system": "MCF7", "experiment": "Inhibition of colony formation in human MCF7 cells at 10 uM incubated for 2 weeks in presence of fulvestrant by crystal violet staining based assay", "type": "functional, cell-based", "how_it_was_run": "(§2)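 Cells are seeded at 1 × 10^3/well and treated with peptide (10 μM) for 2 weeks, alone or with JQ1 5 μM, iJMJD6 10 μM, ICI 2.5 μM, or tamoxifen 3 μM (tamoxifen-resistant lines). Colonies are stained with crystal violet, dissolved in 10% acetic acid, and read at 590 nm. Three biological repeats.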"}, "[9]": {"experiment": "Toxicity in BALB/c mouse xenografted with human […] assessed as body weight loss at 25 mg/kg, ip administered every 2 days", "type": "organism-based", "settings": "in vivo, 48 h", "how_it_was_run": "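Female BALB/c nude mice (4–6 weeks) received 5 × 10^6 MCF7 cells sc in PBS, with estrogen (E2, 10–2 M) brushed on the neck every 2 days. Mice were randomized at about 50 mm3 tumor volume. Peptide in normal saline was given ip at 25 mg/kg every 2 days. Body weight was monitored.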"}, "[10]": {"experiment": "Toxicity in BALB/c mouse xenografted with human MCF7 cells assessed as change in body weight at 2.5 mg/kg, ip administered every 2 days in presence of 12.5 mg/kg fulvestrant", "type": "organism-based", "settings": "in vivo, 48 h"}, "[11]": {"test_system": "T47D", "experiment": "Inhibition of colony formation in human T47D cells at 10 uM incubated for 2 weeks in presence of JMJD6 inhibitor by crystal violet staining based assay", "type": "functional, cell-based", "how_it_was_run": "as §2"}, "[12]": {"test_system": "MDA-MB-231", "experiment": "Inhibition of cell migration in human MDA-MB-231 cells at 10 uM incubated for 12 hrs by inverted microscopic assay", "type": "functional, cell-based", "how_it_was_run": "(§3)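 Cells are seeded at 5 × 10^5/well and scratched at 80–90% confluence. They are kept in serum-free medium with peptide (10 μM); partner agents are JQ1 5 μM, iJMJD6 10 μM, or ICI 2.5 μM. Wound area is imaged by inverted microscope at 0 and 12 or 24 h. Wound closure % = (A0−A1)/A0 × 100. Three biological repeats.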"}, "[13]": {"test_system": "MDA-MB-231", "experiment": "Inhibition of cell migration in human MDA-MB-231 cells at 10 uM incubated for 12 hrs in presence of 5 uM JQ1 by inverted microscopic assay", "type": "functional, cell-based", "how_it_was_run": "as §3"}, "[14]": {"experiment": "Downregulation of JMJD6 protein expression in BALB/c mouse tumor xenografted with human MDA-MB-231 cells assessed as fold change in remaining JMJD6 level at 25 mg/kg, ip administered every 2 days by immunoblotting analysis", "type": "functional", "how_it_was_run": "as §1"}, "[15]": {"experiment": "Downregulation of c-Myc protein expression in human MCF7 cells assessed as fold change in remaining c-Myc level at 10 uM incubated for 24 hrs by immunoblotting analysis (reference value: 1)", "type": "functional", "how_it_was_run": "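Cells (MCF7 or MDA-MB-231 in DMEM, 10% FBS, 37 °C, 5% CO2) are treated with peptide for 24 h. Lysates are taken in Tris/NaCl/EDTA/1% Triton buffer and run on 10% SDS-PAGE. Immunoblots are normalised to β-actin loading control; three repeats.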"}, "[16]": {"test_system": "MDA-MB-231", "experiment": "Inhibition of colony formation in human MDA-MB-231 cells at 10 uM incubated for 2 weeks by crystal violet staining based assay", "type": "functional, cell-based", "how_it_was_run": "as §2"}, "[17]": {"experiment": "Toxicity in BALB/c mouse xenografted with human MCF7 cells assessed as change in heart weight at 12.5 mg/kg, ip administered every 2 days in presence of 50 mg/kg JQ1", "type": "organism-based", "settings": "in vivo, 48 h"}},
  "note": "Activity calls are given as the source filed them. No cut-off for these calls is given here. Square brackets hold non-standard residues; d marks the D form. Peptide text beside a SMILES is read from it. Hyp = O=C(O)[C@@H]1C[C@@H](O)CN1; Ahx = NCCCCCC(=O)O",
  "data": [
    {"molecule": "CC[C@H](C)[C@H](NC(=O)[C@H](Cc1ccc(O)cc1)NC(=O)[C@@H]1C[C@@H](O)CN1C(=O)[C@H](C)NC(=O)[C@@H](NC(=O)CCCCCNC(=O)[C@H](CCC(=O)O)NC(=O)CNC(=O)[C@H](CS)NC(=O)[C@H](CCCCN)NC(=O)[C@H](Cc1ccccc1)NC(=O)[C@H](CCCCN)NC(=O)[C@H](CCC(N)=O)NC(=O)[C@H](CC(N)=O)NC(=O)[C@H](CCCNC(=N)N)NC(=O)[C@H](CCCNC(=N)N)NC(=O)[C@H](CCCNC(=N)N)NC(=O)[C@H](CCCNC(=N)N)NC(=O)[C@H](CCC(N)=O)NC(=O)[C@H](CCCNC(=N)N)NC(=O)[C@H](CCCNC(=N)N)NC(=O)[C@H](CCCCN)NC(=O)[C@H](CCCCN)NC(=O)[C@H](CCCNC(=N)N)NC(=O)CNC(=O)[C@@H](N)Cc1ccc(O)cc1)[C@@H](C)CC)C(=O)O", "note": "(H-YGRKKRRQRRRRNQKFKCGE[Ahx]IA[Hyp]YI-OH)", "values": [
      {"measurement": "Activity", "setting": "[1]", "value": "Non-Toxic"},
      {"measurement": "Activity", "setting": "[2]", "value": "Active"},
      {"measurement": "Activity", "setting": "[3]", "value": "Non-Toxic"},
      {"measurement": "fold change (FC)", "setting": "[4]", "value": 0.08},
      {"measurement": "Activity", "setting": "[5]", "value": "Active"},
      {"measurement": "Activity", "setting": "[6]", "value": "Active"},
      {"measurement": "Activity", "setting": "[7]", "value": "Active"},
      {"measurement": "inhibition", "setting": "[8]", "value": "Active"},
      {"measurement": "Activity", "setting": "[9]", "value": "Non-Toxic"},
      {"measurement": "Activity", "setting": "[10]", "value": "Non-Toxic"},
      {"measurement": "inhibition", "setting": "[11]", "value": "Active"},
      {"measurement": "inhibition", "setting": "[12]", "value": "Active"},
      {"measurement": "inhibition", "setting": "[13]", "value": "Active"},
      {"measurement": "fold change (FC)", "setting": "[14]", "value": 0.48},
      {"measurement": "fold change (FC)", "setting": "[15]", "value": 0.72},
      {"measurement": "inhibition", "setting": "[16]", "value": "Active"},
      {"measurement": "Activity", "setting": "[17]", "value": "Non-Toxic"}
    ]},
    {"molecule": "H-YGRKKRRQRRRRNQKFKCGE-OH", "values": [
      {"measurement": "Activity", "setting": "[1]", "value": "Non-Toxic"},
      {"measurement": "Activity", "setting": "[2]", "value": "Active"},
      {"measurement": "Activity", "setting": "[3]", "value": "Non-Toxic"},
      {"measurement": "fold change (FC)", "setting": "[4]", "value": 0.28},
      {"measurement": "Activity", "setting": "[5]", "value": "Active"},
      {"measurement": "Activity", "setting": "[6]", "value": "Active"},
      {"measurement": "Activity", "setting": "[7]", "value": "Active"},
      {"measurement": "inhibition", "setting": "[8]", "value": "Active"},
      {"measurement": "Activity", "setting": "[9]", "value": "Non-Toxic"},
      {"measurement": "Activity", "setting": "[10]", "value": "Non-Toxic"},
      {"measurement": "inhibition", "setting": "[11]", "value": "Active"},
      {"measurement": "inhibition", "setting": "[12]", "value": "Active"},
      {"measurement": "inhibition", "setting": "[13]", "value": "Active"},
      {"measurement": "fold change (FC)", "setting": "[14]", "value": 0.98},
      {"measurement": "fold change (FC)", "setting": "[15]", "value": 0.69},
      {"measurement": "inhibition", "setting": "[16]", "value": "Active"},
      {"measurement": "Activity", "setting": "[17]", "value": "Non-Toxic"}
    ]}
  ]
}
